ChEMBL document CHEMBL4715779, “In vivo effective dibenzo[b,d]furan-1-yl-thiazoles as novel PDE-4 inhibitors” (Bioorg Med Chem, 2016)

Tests used:
[1] = tested on: PBMC; test: Inhibition of PDE-4 in human PBMC assessed as LPS-induced TNFalpha production at 100 nM incubated for 15 mins followed by LPS stimulation and measured after 18 hrs by ELISA relative to control; conditions: time 1095.0 min
Method in brief: (§1)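 PBMC isolated from healthy volunteers' blood in cell preparation tubes, suspended in RPMI; 0.5 million cells/well pre-incubated with compound 15 min at 37 °C, then stimulated with E. coli LPS (B4) 1 µg/mL for 18 h at 37 °C, 5% CO2; medium TNF-α measured by ELISA.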

[2] = molecular target: T1, 3',5'-cyclic-AMP phosphodiesterase 4B (Homo sapiens, UniProt Q07343); test: Inhibition of human PDE4B using [3H]cAMP as substrate at 100 nM incubated for 5 mins followed by substrate addition and measured after 10 mins by scintillation proximity assay relative to control; conditions: time 15.0 min
T1 sequence (Q07343 whole entry): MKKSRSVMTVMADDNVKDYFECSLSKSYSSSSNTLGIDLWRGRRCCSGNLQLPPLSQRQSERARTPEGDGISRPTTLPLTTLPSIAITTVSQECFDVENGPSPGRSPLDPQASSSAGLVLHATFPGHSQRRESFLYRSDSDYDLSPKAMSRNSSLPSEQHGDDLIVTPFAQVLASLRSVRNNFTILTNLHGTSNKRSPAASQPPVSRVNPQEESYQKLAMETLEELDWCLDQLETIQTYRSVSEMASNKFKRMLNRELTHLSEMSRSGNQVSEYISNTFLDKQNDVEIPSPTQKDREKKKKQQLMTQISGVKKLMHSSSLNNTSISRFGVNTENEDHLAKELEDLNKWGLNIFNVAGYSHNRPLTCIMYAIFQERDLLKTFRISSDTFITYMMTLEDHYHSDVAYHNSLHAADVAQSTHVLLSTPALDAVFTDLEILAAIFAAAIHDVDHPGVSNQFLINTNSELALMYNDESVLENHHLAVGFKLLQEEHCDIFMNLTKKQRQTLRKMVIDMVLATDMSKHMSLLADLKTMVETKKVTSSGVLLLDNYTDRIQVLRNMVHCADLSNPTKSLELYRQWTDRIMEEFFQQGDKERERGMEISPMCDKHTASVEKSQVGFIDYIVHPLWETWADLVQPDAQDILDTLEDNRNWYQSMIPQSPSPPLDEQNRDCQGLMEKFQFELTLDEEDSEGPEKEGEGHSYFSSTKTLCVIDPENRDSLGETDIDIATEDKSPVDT
Method in brief: (§2)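 Purified human PDE-4B2 in 50 mM Tris pH 7.4, 8.3 mM Mg2+, 1% DMSO final, enzyme converting 10–20% of substrate; 5 min pre-incubation at 37 °C, then 0.5 µM cAMP with ~50,000 cpm [3H]-cAMP for 10 min; stopped with yttrium silicate SPA beads containing 18 mM ZnSO4, read after >30 min settling. Background = no enzyme; IC50 from 8–10-point 4-parameter fit.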

[3] = molecular target: T1, 3',5'-cyclic-AMP phosphodiesterase 4B; test: Inhibition of human PDE4B using [3H]CAMP as substrate at 1000 nM incubated for 5 mins followed by substrate addition and measured after 10 mins by scintillation proximity assay relative to control; conditions: time 15.0 min; method in brief: as §2
[4] = tested on: PBMC; test: Inhibition of PDE-4 in human PBMC assessed as LPS-induced TNFalpha production at 1000 nM incubated for 15 mins followed by LPS stimulation and measured after 18 hrs by ELISA relative to control; conditions: time 1095.0 min; method in brief: as §1
[5] = Inhibition of PDE-4 in human PBMC assessed as LPS-induced TNFalpha production incubated for 15 mins followed by LPS stimulation and measured after 18 hrs by ELISA relative to control; method in brief: as §1
[6] = molecular target: T1, 3',5'-cyclic-AMP phosphodiesterase 4B; test: Inhibition of human PDE4B using [3H]cAMP as substrate incubated for 5 mins followed by substrate addition and measured after 10 mins by scintillation proximity assay; method in brief: as §2
[7] = tested on: Mus musculus; test: Antiinflammatory activity in Swiss albino mouse model of LPS-induced sepsis assessed as reduction in TNFalpha production at 10 mg/kg, po administered 30 mins before LPS stimulation and measured after 90 min by ELISA relative to control; type: functional; conditions: 2 h, time 120 min
Method in brief: (§3)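 Female Swiss albino mice fasted 20 h with water, dosed orally in 0.5% Tween 80/0.25% CMC sodium; vehicle-only controls. 500 µg E. coli LPS (B4) in PBS i.p. 30 min later; retro-orbital bleed 90 min post-LPS, blood held overnight at 4 °C, serum TNF-α by mouse ELISA; % inhibition.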

[8] = tested on: Mus musculus; test: Antiinflammatory activity in Swiss albino mouse model of LPS-induced sepsis assessed as reduction in TNFalpha production at 1 mg/kg, po administered 30 mins before LPS stimulation and measured after 90 min by ELISA relative to control; type: functional; conditions: 2 h, time 120 min; method in brief: as §3
[9] = tested on: Rattus norvegicus; test: Antiinflammatory activity in Sprague-Dawley rat model of LPS-induced COPD and asthma assessed as reduction in neutrophil influx in BALF at 10 mg/kg, po administered 30 mins before LPS stimulation and measured after 6 hrs relative to control; type: functional; conditions: time 6.5 hrs
[10] = tested on: Rattus norvegicus; test: Antiinflammatory activity in Sprague-Dawley rat model of LPS-induced COPD and asthma assessed as reduction in neutrophil influx in BALF at 5 mg/kg, po administered 30 mins before LPS stimulation and measured after 6 hrs relative to control; type: functional; conditions: time 6.5 hrs
[11] = tested on: Mus musculus; test: Antiinflammatory activity in Swiss albino mouse model of LPS-induced sepsis assessed as reduction in TNFalpha production at 3 mg/kg, po administered 30 mins before LPS stimulation and measured after 90 min by ELISA relative to control; type: functional; conditions: 2 h, time 120 min; method in brief: as §3
[12] = tested on: Rattus norvegicus; test: Antiinflammatory activity in Sprague-Dawley rat model of LPS-induced COPD and asthma assessed as reduction in total cell count in BALF at 10 mg/kg, po administered 30 mins before LPS stimulation and measured after 6 hrs relative to control; type: functional; conditions: time 6.5 hrs

SMILES | inhibition [2] [%] | inhibition [3] [%] | inhibition [1] [%] | inhibition [4] [%] | other results
COc1ccc(-c2nc(C(=O)N3CCN(c4ncccn4)CC3)cs2)c2c1oc1ccccc12 | 25.8 | 59.3 |  |  | 
CCOC(=O)c1cccc(-c2csc(-c3ccc(OC)c4oc5ccccc5c34)n2)n1 | 5.8 | 15.6 |  |  | 
COc1ccc(-c2nc(C(=O)Nc3c(Cl)cncc3Cl)cs2)c2c1oc1ccccc12 | 70.3 | 92 |  | 34.2 | inhibition in vivo at 10 mg/kg [7]: 37.8%; IC50 [5]: 1750 nM; IC50 [6]: 48.4 nM
COc1ccc(-c2nc(C(=O)Nc3c(Cl)cncc3Cl)c(C)s2)c2c1oc1ccccc12 | 11.1 |  | 0.9 | 9.9 | 
O=C(NCC(F)(F)F)c1csc(-c2ccc(OC(F)F)c3oc4ccccc4c23)n1 |  |  | 26.7 | 31.9 | 
CCNC(=O)c1nc(-c2ccc(OC)c3oc4ccccc4c23)sc1C | 24.6 |  | 9.9 | 23.8 | 
COc1ccc(-c2nc(C(=O)N3CCN(c4ccccn4)CC3)cs2)c2c1oc1ccccc12 | 21.9 | 52.9 |  |  | 
CS(=O)(=O)Nc1ccc2oc3c(OC(F)F)ccc(C(=O)Nc4c(Cl)cncc4Cl)c3c2c1 [OGLEMILAST] |  |  |  |  | inhibition in vivo at 10 mg/kg [7]: 72.5%; inhibition in vivo at 1 mg/kg [8]: 53.9%
COc1ccc(-c2csc(-c3ccc(OC)c4oc5ccccc5c34)n2)cc1 | 19.4 | 41.5 |  |  | 
CCOc1cc([C@@H](CS(C)(=O)=O)N2C(=O)c3cccc(NC(C)=O)c3C2=O)ccc1OC |  |  |  |  | IC50 [5]: 77 nM
COc1ccc(-c2nc(-c3ccc(C#N)cc3)cs2)c2c1oc1ccccc12 | 5.2 | 15.8 |  |  | 
O=C(Nc1c(Cl)cncc1Cl)c1ccc(OC(F)F)c(OCC2CC2)c1 [ROFLUMILAST] |  |  |  |  | inhibition in vivo at 3 mg/kg [11]: 59.2%; IC50 [5]: 4.3 nM; inhibition in vivo at 10 mg/kg [9]: 73.2%; inhibition in vivo at 10 mg/kg [12]: 73.2%
COc1ccc(-c2nc(CC(=O)Nc3c(Cl)cncc3Cl)cs2)c2c1oc1ccccc12 | 32.7 | 87.8 |  |  | 
COc1ccc(-c2nc(CCC(=O)Nc3c(Cl)cncc3Cl)cs2)c2c1oc1ccccc12 | 8.9 | 38.5 |  |  | 
COc1ccc(-c2nc(-c3cccc(C(=O)O)n3)cs2)c2c1oc1ccccc12 | 18.2 | 26.4 |  |  | 

Second part, led by results:

inhibition [2] [%] | inhibition [3] [%] | SMILES | inhibition [1] [%] | inhibition [4] [%] | other results
27.4 |  | O=C(c1csc(-c2ccc(OC(F)F)c3oc4ccc(C(F)(F)F)cc4c23)n1)N1CCC(O)CC1 | 14 |  | 
62.6 |  | COc1ccc(-c2nc(C(=O)NC3CCC(O)CC3)c(C)s2)c2c1oc1ccccc12 (configuration not stated) | 82.7 | 103 | IC50 [5]: 27.7 nM; IC50 [6]: 43.8 nM
67 |  | CS(=O)(=O)Nc1ccc2oc3c(OC(F)F)ccc(-c4nc(C(=O)NC5CCC(O)CC5)cs4)c3c2c1 (configuration not stated) | 78.6 | 97.8 | IC50 [5]: 18.4 nM; IC50 [6]: 31.4 nM
56.5 |  | CC(=O)Nc1ccc2oc3c(OC(F)F)ccc(-c4nc(C(=O)O)cs4)c3c2c1 | 15.5 |  | 
1.6 |  | COc1ccc(-c2nc(C(=O)NC3CCCC3)c(C)s2)c2c1oc1ccccc12 | 21.9 | 39.1 | 
15.4 | 43.8 | COc1ccc(-c2nc(C(N)=O)cs2)c2c1oc1ccccc12 | 35.5 | 69.8 | IC50 [5]: 386 nM
17.6 | 24.4 | CCOC(=O)c1csc(-c2ccc(OC)c3oc4ccccc4c23)n1 |  |  | 
2.4 | 7.4 | COc1ccc(-c2nc(C(=O)Nc3ccccc3)cs2)c2c1oc1ccccc12 |  |  | 
39.6 |  | COc1ccc(-c2nc(C(=O)NN3CCOCC3)cs2)c2c1oc1ccccc12 |  | 22 | 
42.3 | 88.6 | O=C(Nc1c(Cl)cncc1Cl)c1csc(-c2ccc(OC(F)F)c3oc4ccccc4c23)n1 | 14.5 | 28.3 | IC50 [5]: 2210 nM; IC50 [6]: 127 nM
62.6 |  | Cc1sc(-c2ccc(OC(F)F)c3oc4ccc(NS(C)(=O)=O)cc4c23)nc1C(=O)O |  |  | 
67.6 |  | Cc1sc(-c2ccc(OC(F)F)c3oc4ccc(NS(C)(=O)=O)cc4c23)nc1C(=O)NC1CCC(O)CC1 (configuration not stated) | 61.8 | 92.8 | IC50 [5]: 54.4 nM; inhibition in vivo at 10 mg/kg [9]: 19.3%; IC50 [6]: 24.7 nM
69 |  | CC(=O)Nc1ccc2oc3c(OC(F)F)ccc(-c4nc(C(=O)NC5CCC(O)CC5)cs4)c3c2c1 (configuration not stated) | 83.4 | 91.9 | IC50 [5]: 39.6 nM; inhibition in vivo at 10 mg/kg [9]: 51.2%; IC50 [6]: 40.4 nM; inhibition in vivo at 5 mg/kg [10]: 35.7%
35.7 |  | CONC(=O)c1csc(-c2ccc(OC(F)F)c3oc4ccccc4c23)n1 | 8.5 |  | inhibition in vivo at 10 mg/kg [7]: 40.7%
1.2 | 5.2 | COc1ccc(-c2nc(C(=O)Nc3ccc(Cl)cc3)cs2)c2c1oc1ccccc12 | 2.98 | 15.8 | 
71.8 |  | COc1ccc(-c2nc(C(=O)NC3CCC(O)CC3)cs2)c2c1oc1ccccc12 (configuration not stated) | 63.2 |  | inhibition in vivo at 10 mg/kg [7]: 46.7%; IC50 [5]: 37.7 nM; IC50 [6]: 49.5 nM
59.3 |  | O=C(O)c1csc(-c2ccc(OC(F)F)c3oc4ccc(C(F)(F)F)cc4c23)n1 | 4.2 |  | 
81.2 |  | CONC(=O)c1nc(-c2ccc(OC(F)F)c3oc4ccc(NS(C)(=O)=O)cc4c23)sc1C | 35.4 |  | 
43.4 |  | CS(=O)(=O)Nc1ccc2oc3c(OC(F)F)ccc(-c4nc(C(=O)Nc5c(Cl)cncc5Cl)cs4)c3c2c1 | 25.1 |  | 
36 | 80.4 | COc1ccc(-c2nc(C(=O)O)cs2)c2c1oc1ccccc12 |  |  | 
51.5 |  | O=C(NC1CCC(O)CC1)c1csc(-c2ccc(OC(F)F)c3oc4ccc(C(F)(F)F)cc4c23)n1 (configuration not stated) | 17.2 |  | 
